Active and inactive are the calls of the source. The calls are words filed in the database; no cut-off is given here.
Key:
[1] = target: T1, Nucleotide-binding oligomerization domain-containing protein 1 (Homo sapiens) (UniProt Q9Y239); assay: Inhibition of NOD1 in human PBMC-derived macrophages assessed as reduction in C12-iE-DAP-stimulated IL6 mRNA expression at 10 uM preincubated for 1 hr followed by C12-iE-DAP stimulation for 90 mins by RT-qPCR analysis
T1 sequence (whole entry): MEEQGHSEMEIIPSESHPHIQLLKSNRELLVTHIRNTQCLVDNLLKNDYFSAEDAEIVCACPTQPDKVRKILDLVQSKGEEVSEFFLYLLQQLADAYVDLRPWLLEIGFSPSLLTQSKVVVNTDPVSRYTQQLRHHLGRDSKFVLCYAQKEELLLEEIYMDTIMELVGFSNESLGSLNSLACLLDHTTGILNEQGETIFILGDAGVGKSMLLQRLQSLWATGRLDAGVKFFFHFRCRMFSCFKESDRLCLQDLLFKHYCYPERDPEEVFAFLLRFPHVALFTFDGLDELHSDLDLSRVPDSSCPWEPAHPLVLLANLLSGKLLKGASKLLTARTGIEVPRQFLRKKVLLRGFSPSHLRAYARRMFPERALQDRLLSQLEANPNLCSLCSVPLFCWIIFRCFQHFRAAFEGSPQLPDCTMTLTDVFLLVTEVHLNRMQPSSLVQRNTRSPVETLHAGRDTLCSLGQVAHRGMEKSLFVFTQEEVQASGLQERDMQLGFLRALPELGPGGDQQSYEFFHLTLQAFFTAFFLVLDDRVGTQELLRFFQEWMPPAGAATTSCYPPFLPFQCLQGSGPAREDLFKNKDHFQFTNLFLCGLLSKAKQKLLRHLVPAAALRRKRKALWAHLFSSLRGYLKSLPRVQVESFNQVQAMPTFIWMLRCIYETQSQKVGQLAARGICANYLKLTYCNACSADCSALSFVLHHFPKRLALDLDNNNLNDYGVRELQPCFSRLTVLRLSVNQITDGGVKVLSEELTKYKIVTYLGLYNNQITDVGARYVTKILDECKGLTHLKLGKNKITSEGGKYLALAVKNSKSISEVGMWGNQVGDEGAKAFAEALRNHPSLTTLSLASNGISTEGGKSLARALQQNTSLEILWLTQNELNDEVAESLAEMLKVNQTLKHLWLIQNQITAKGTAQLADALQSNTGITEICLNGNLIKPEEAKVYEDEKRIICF
Method in brief: (§1)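 Human CD14+ monocytes from donor PBMC, differentiated 7 days with M-CSF 20 ng/mL to macrophages; 1.0 × 10^6 cells pretreated 1 h with compound (final 0.1% DMSO), then C12-iE-DAP 500 ng/mL or MDP 5 μg/mL for 90 min. IL-6/TNF-α mRNA by qRT-PCR, normalized to GAPDH; stimulated response set to 100%.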

[2] = target: T2, Nucleotide-binding oligomerization domain-containing protein 1 (Homo sapiens, UniProt Q9Y239); assay: Antagonist activity at human NOD1 expressed in HEK-blue cells assessed as inhibition of C12-iE-DAP-stimulated cell activation preincubated for 3 hrs followed by C12-iE-DAP addition measured after 20 hrs by SEAP reporter gene assay; assay type: cell-based
T2 sequence (Q9Y239 whole entry): T1 sequence (whole entry)
Method in brief: (§2)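 HEK-Blue hNOD1 or hNOD2 cells preincubated with compound 3 h, then stimulated 20 h with C12-iE-DAP 50 ng/mL (NOD1) or MDP 100 ng/mL (NOD2); SEAP in supernatant quantified. Primary screen at 10 μM, hits repeated in triplicate; IC50 from dose-response, mean ± SD (n = 3), only for compounds reaching ≥50% inhibition at the screening concentration.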

[3] = target: T3, Nucleotide-binding oligomerization domain-containing protein 2 (Homo sapiens, UniProt Q9HC29); assay: Inhibition of NOD2 in human PBMC-derived macrophages assessed as reduction in MDP-stimulated ERK phosphorylation at 1 to 10 uM preincubated for 1 hr followed by MDP stimulation for 1 hr by Western blot analysis
[4] = target: T1, Nucleotide-binding oligomerization domain-containing protein 1 (Homo sapiens); assay: Inhibition of NOD1 in human PBMC-derived macrophages assessed as reduction in C12-iE-DAP-stimulated IL6 mRNA expression preincubated for 1 hr followed by C12-iE-DAP stimulation for 90 mins by RT-qPCR analysis; method in brief: as §1
[5] = target: T3, Nucleotide-binding oligomerization domain-containing protein 2; assay: Inhibition of human NOD2 expressed in HEK293 cells assessed as suppression of MDP-stimulated p38 phosphorylation preincubated for 1 hr followed by MDP stimulation measured after 1 hr by Western blot analysis
[6] = target: T3, Nucleotide-binding oligomerization domain-containing protein 2; assay: Inhibition of NOD2 in human PBMC-derived macrophages assessed as reduction in MDP-stimulated TNFalpha mRNA expression preincubated for 1 hr followed by MDP stimulation for 90 mins by RT-qPCR analysis; method in brief: as §1
[7] = target: T3, Nucleotide-binding oligomerization domain-containing protein 2; assay: Antagonist activity at human NOD2 expressed in HEK-Blue cells assessed as inhibition of MDP-stimulated cell activation at 10 uM preincubated for 3 hrs followed by MDP addition measured after 20 hrs by SEAP reporter gene assay; assay type: cell-based; method in brief: as §2
[8] = target: T3, Nucleotide-binding oligomerization domain-containing protein 2; assay: Antagonist activity at human NOD2 expressed in HEK-Blue cells assessed as inhibition of MDP-stimulated cell activation preincubated for 3 hrs followed by MDP addition measured after 20 hrs by SEAP reporter gene assay; assay type: cell-based; method in brief: as §2
[9] = target: Receptor-interacting serine/threonine-protein kinase 2 (Homo sapiens) (UniProt O43353); assay: Inhibition of recombinant human N-terminal GST tagged RIPK2 (1 to 299 residues) expressed in baculovirus infected Sf9 insect cells assessed as decrease in MBP phosphorylation at 10 uM preincubated with compound followed by ATP addition measured after 60 mins by ADP-Glo assay
[10] = target: T3, Nucleotide-binding oligomerization domain-containing protein 2; assay: Inhibition of human NOD2 expressed in HEK293 cells assessed as reduction of MDP-mediated decrease in IkBalpha levels preincubated for 1 hr followed by MDP addition measured after 1 hr by Western blot analysis
[11] = target: T3, Nucleotide-binding oligomerization domain-containing protein 2; assay: Inhibition of NOD2 in human PBMC-derived macrophages assessed as reduction in MDP-stimulated TNFalpha mRNA expression at 10 uM preincubated for 1 hr followed by MDP stimulation for 90 mins by RT-qPCR analysis; method in brief: as §1
[12] = target: T3, Nucleotide-binding oligomerization domain-containing protein 2; assay: Inhibition of NOD2 in human PBMC-derived macrophages assessed as reduction in MDP-stimulated IL6 mRNA expression preincubated for 1 hr followed by MDP stimulation for 90 mins by RT-qPCR analysis; method in brief: as §1
[13] = target: T3, Nucleotide-binding oligomerization domain-containing protein 2; assay: Inhibition of NOD2 in human PBMC-derived macrophages assessed as reduction in MDP-stimulated IL6 mRNA expression at 10 uM preincubated for 1 hr followed by MDP stimulation for 90 mins by RT-qPCR analysis; method in brief: as §1
[14] = target: T3, Nucleotide-binding oligomerization domain-containing protein 2; assay: Antagonist activity at human NOD2 expressed in HEK-Blue cells assessed as inhibition of MDP-stimulated cell activation at 5 uM preincubated for 3 hrs followed by MDP addition measured after 20 hrs by SEAP reporter gene assay; assay type: cell-based

T3 sequence (Q9HC29 whole entry, the tested form may be a part): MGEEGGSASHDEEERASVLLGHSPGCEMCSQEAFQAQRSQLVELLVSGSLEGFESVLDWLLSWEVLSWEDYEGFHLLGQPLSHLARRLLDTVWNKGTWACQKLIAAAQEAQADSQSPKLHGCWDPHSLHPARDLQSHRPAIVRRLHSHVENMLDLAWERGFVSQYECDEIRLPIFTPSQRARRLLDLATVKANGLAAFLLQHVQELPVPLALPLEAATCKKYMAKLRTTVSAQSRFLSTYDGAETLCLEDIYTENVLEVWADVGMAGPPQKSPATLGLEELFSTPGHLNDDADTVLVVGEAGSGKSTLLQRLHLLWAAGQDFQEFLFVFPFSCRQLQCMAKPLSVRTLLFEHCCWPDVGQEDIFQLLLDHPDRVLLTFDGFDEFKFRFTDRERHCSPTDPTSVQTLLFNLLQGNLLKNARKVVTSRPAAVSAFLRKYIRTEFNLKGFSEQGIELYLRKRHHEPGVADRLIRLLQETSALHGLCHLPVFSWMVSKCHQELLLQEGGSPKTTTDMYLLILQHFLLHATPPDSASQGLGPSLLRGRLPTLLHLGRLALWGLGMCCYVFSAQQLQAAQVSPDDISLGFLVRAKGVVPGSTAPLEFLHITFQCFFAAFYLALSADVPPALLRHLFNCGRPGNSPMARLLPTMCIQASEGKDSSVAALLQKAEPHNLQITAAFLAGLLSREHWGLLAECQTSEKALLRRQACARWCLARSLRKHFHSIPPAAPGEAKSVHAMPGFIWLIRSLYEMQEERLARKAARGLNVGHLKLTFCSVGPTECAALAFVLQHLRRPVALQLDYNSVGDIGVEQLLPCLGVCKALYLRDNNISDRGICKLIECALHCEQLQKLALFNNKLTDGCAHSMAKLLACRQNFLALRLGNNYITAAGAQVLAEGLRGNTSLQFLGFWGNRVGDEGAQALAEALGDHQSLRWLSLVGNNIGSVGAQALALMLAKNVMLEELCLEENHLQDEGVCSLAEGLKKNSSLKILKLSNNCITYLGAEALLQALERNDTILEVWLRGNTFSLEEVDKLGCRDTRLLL
Receptor-interacting serine/threonine-protein kinase 2 (Homo sapiens), sequence (O43353 whole entry, the tested form may be a part): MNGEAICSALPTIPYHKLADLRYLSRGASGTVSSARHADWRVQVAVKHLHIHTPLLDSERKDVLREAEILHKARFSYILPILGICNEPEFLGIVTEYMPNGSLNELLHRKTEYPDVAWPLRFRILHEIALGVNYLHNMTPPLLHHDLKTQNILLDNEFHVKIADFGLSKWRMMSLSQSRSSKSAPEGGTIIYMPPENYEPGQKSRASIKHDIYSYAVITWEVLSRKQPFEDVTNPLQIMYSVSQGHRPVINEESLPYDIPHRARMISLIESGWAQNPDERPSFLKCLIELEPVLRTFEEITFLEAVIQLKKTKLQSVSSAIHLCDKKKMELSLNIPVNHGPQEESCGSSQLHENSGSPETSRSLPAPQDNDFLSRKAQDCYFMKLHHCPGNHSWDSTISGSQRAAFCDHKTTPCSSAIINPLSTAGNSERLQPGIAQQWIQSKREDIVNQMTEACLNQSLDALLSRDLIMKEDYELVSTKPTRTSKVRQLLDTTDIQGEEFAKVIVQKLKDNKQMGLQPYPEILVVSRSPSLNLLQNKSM

CCCNC(=O)CC[C@H]1NC(=O)c2cc(Oc3cccc(N(C)C)c3)c(NC(=O)COCc3ccccc3)cc2NC1=O was tested, and the inhibition [1] was 54.6%, the IC50 [2] was 2.36 µM and the inhibition [3] was “Active”. For the same molecule, the inhibition [4] was “Dose-dependent effect”, the inhibition [5] was “Dose-dependent effect” and the inhibition [6] was “Dose-dependent effect”. For the same molecule, the inhibition [7] was 80.4%, the IC50 [8] was 4.16 µM and the inhibition [9] was “inactive”. The inhibition [10] was “Dose-dependent effect”, the inhibition [11] was “Active” and the inhibition [12] was “Dose-dependent effect”. The inhibition [13] was “Active” and the inhibition [14] was 60.9%.
